High-throughput results deposited in PubChem by several laboratories.
Only some compounds are listed: those with a hit (about 9.6% of all), similar ones and a draw of the others.
APP 5UTR inh – APP translation inhibition | SH-SY5Y APP 5'UTR-luciferase reporter, luminescence | inhibition, % at 2 µM | 190,000 tested, 0.82% active;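 active = inhibition above a set limit, derived from the sample mean plus 3 SD, cut at about 45% in these data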
BaF3 parental – parental Ba/F3 viability inhibition as JAK2V617F counter-screen; CellTiter-Glo ATP luminescence; inhibition, % at 5.6 µM; 220,000 tested, 1.1% active;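 active = inhibition above a per-campaign cutoff, the mean inhibition of all tested compounds plus 3 SD, cut at about 27% in these data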;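 note: 0% = DMSO wells and 100% = JAK Inhibitor I control wells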
Lmaj promast – Leishmania major promastigote growth inhibition | Leishmania major promastigotes, resazurin fluorescence viability | inhibition, % at 10 µM | 200,000 tested, 9% active | AID 1063; in the data active = inhibition above about 50%;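 note: promastigotes grown with compound for 44 hours at 28 °C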
Ba/F3 V617F tox – reduce viability of Ba/F3 cells dependent on JAK2V617F; Ba/F3 EpoR-JAK2V617F viability, ATP luminescence; inhibition, % at 5.6 µM; 220,000 tested, 1.1% active;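 active = inhibition above the campaign mean plus 3 SD over all tested compounds, cut at about 24% in these data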;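 note: cytokine-independent growth of Ba/F3 cells driven by EpoR plus mutant JAK2; 0% = DMSO-treated cells and 100% = JAK inhibitor I control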
b-catenin transl – modulators of beta-catenin nuclear translocation; AID 1665; nuclear translocation activity, % at 5 µM; 190,000 tested, 0.3% active; HeLa beta-catenin nuclear translocation, immunofluorescence imaging;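 active = nuclear translocation activity above 50% at 5 µM, with a well cell count of 50 or more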;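 note: per-cell ratio of nuclear to cytoplasmic median beta-catenin stain intensity; plate controls were DMSO negative control for no effect and GSK-3 inhibitor IX positive control for full effect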
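Technique: fluorescence imaging of beta-catenin antibody stain plus DAPI / Material: human HeLa cell line / Incubation: compound treatment 24 h, 37°C, 5% CO2 / Read-out basis: % activation of per-cell nuclear versus cytoplasmic median beta-catenin signal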
MT stabilizer – stabilizes microtubules in HeLa cells | % tubulin-high responders, % at 10 µM | HeLa tubulin immunostaining HCS, 24 h; share of cells brighter than vehicle mean+2SD | 200,000 tested, 0.83% active | AID 2205;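 active = plate Z-score above 3 for both tubulin-high and condensed-nucleus cell shares, with cell loss under 80%, at 10 µM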;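 note: anti alpha tubulin signal scored within the nucleus-defined area of each cell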
* marks the source's active call; other numbers are inactive results; / = no result given.

SMILES	APP 5UTR inh	BaF3 parental	Lmaj promast	Ba/F3 V617F tox	b-catenin transl	MT stabilizer
CN(C)CCCN(Cc1ccccc1)C(=S)NCc1ccccc1	-22	8	86*	3	2	4
CCCCOc1ccc(C(=O)Nn2c(-c3cccs3)nc3ccccc3c2=O)cc1	-2	2	1	2	-5	4
CCN1C/C(=C\c2cccc([N+](=O)[O-])c2)C(=O)/C(=C/c2cccc([N+](=O)[O-])c2)C1	96*	4	100*	-2	0	28*
COc1ccc(C(=O)N/N=C(\c2ccccc2)c2ccccn2)cc1	78*	68*	100*	74*	-1	3
CCC(C)NCCOc1cccc(Br)c1 (stereo not drawn)	-9	1	14	2	1	2
COc1cc(/C=C2/SC(=Nc3ccc(O)cc3)NC2=O)ccc1O	/	72*	/	75*	50	/
Cc1ccc(Oc2c(CO)c(-c3ccccc3)nn2C)cc1	10	7	3	1	1	18*
c1ccc(CN2CCN(CCOCCOc3cccc4ccccc34)CC2)cc1	1	3	14	4	-1	5
Cc1cc(C)nc(-n2c(Nc3ccccc3)cc(=O)c3c(C)n(-c4ccccc4)c(=O)nc32)n1	-11	11	-5	0	/	2
C/C(=N\NC(=O)C1COc2ccccc2O1)c1ccc(C)o1 (stereo not drawn)	0	4	-5	0	/	3
Cc1cc(NC(=O)Nc2cc(F)ccc2F)no1	/	-7	/	-6	1	/
O=C1N(c2cccc3ccccc23)C(c2ccccc2)N2CCCN12 (stereo not drawn)	-16	11	2	3	0	2
Cc1c(/C=N\NC(=O)c2csc3ccccc23)cnn1C	-5	1	-2	-3	/	5
Cc1cc2cc(CN(Cc3ccco3)C(=O)NCc3ccccc3)c(=O)[nH]c2cc1C	-14	-3	17	9	-4	6
CCCC(O)(c1ccc(Cl)cc1)C(CN1CCOCC1)c1ccccc1 (stereo not drawn)	4	8	73*	-1	1	3
c1ccc(C2CCC3(CC2)Oc2ccccc2C2CC(c4cccnc4)=NN23)cc1 (stereo not drawn)	-9	5	89*	-2	2	3
Cc1ccc2c(c1)cc(CN(CCc1ccccc1)C(=O)N1CCOCC1)c1nnnn12	0	3	13	-3	/	2
CC(C)NC(=S)N1CCn2c(nc3ccccc32)C1	8	6	-4	2	-2	5
COc1ccccc1-c1c(-c2ccc(OCC(=O)NN)cc2O)n[nH]c1C(F)(F)F	11	5	87*	-6	0	1
CC(C)CCN1CCN(Cc2ccsc2)CC1CCO (stereo not drawn)	9	4	-3	-3	2	3
O=[N+]([O-])c1ccccc1S(=O)(=O)n1cnc2ccccc21	9	2	25	-4	2	3
O=C(Cn1cncn1)NCc1cc(F)ccc1F	8	7	-1	0	-1	3
CCOC(=O)c1c(C)oc2c1c(C(c1cccnc1)N1CCOCC1)c(O)c1ccccc12 (stereo not drawn)	-103	-3	97*	-5	-6	5
Cc1nn(-c2nc3ccccc3n2Cc2ccccc2)c2c1C(=O)CC(C)(C)C2	-30	1	14	-4	-7	3
O=C(c1ccc(N2CCCCCC2)c([N+](=O)[O-])c1)N1CCc2ccccc21	6	3	89*	-2	4	1
O=C(Nc1cc(C(F)(F)F)ccc1N1CCOCC1)c1ccc(F)cc1	13	3	-3	1	0	1
CCC1CO/C(=C(\C(Cl)=C(Cl)Cl)[N+](=O)[O-])N1 (stereo not drawn)	-2	-1	-1	0	2	4
Cc1ccc(Nc2nnc(-c3ccncc3)s2)c(Br)c1	-31	7	15	4	-1	4
CC1=C/C(=N\NC(=S)Nc2cccnc2)CC(C)(C)C1	-1	7	99*	8	0	3
CC(C)(Oc1ccc(Cl)cc1)C(=O)N/N=C/c1cn[nH]c1-c1ccccc1	0	1	13	-1	-4	2
